From ChEMBL document CHEMBL4699573, “Design, Synthesis, and Pharmacological Evaluation of Analogues Derived from the PLEV Tetrapeptide as Protein-Protein Interaction Modulators of Voltage-Gated Sodium Channel 1.6” (J Med Chem, 2020)
Active and inactive are the calls of the source. The rule behind the calls is not given here. Residues, ends and D or L forms follow the SMILES beside them. *: point of attachment. Adamantane1carbonyl = O=C(C12CC3CC(CC(C3)C1)C2)*; OtBu = CC(C)(C)O*

Tests used:
[1] = biological target: T1, Fibroblast growth factor 14/SCN8A (Homo sapiens) (UniProt Q9UQD0+Q92915); experiment: Modulation of recombinant human Nav1.6 C-terminal tail (1763 to 1976 residues)-FGF14 (64 to 252 residues) protein-protein interaction expressed in HEK293 cells assessed as peak current density at 10 uM incubated for 30 mins by whole cell patch clamp electrophysiology assay (reference value: -19.3 +/- 1.3); assay type: cell-based
T1 sequence (Q9UQD0 whole entry, looked up, one chain of several, the tested form may be a part): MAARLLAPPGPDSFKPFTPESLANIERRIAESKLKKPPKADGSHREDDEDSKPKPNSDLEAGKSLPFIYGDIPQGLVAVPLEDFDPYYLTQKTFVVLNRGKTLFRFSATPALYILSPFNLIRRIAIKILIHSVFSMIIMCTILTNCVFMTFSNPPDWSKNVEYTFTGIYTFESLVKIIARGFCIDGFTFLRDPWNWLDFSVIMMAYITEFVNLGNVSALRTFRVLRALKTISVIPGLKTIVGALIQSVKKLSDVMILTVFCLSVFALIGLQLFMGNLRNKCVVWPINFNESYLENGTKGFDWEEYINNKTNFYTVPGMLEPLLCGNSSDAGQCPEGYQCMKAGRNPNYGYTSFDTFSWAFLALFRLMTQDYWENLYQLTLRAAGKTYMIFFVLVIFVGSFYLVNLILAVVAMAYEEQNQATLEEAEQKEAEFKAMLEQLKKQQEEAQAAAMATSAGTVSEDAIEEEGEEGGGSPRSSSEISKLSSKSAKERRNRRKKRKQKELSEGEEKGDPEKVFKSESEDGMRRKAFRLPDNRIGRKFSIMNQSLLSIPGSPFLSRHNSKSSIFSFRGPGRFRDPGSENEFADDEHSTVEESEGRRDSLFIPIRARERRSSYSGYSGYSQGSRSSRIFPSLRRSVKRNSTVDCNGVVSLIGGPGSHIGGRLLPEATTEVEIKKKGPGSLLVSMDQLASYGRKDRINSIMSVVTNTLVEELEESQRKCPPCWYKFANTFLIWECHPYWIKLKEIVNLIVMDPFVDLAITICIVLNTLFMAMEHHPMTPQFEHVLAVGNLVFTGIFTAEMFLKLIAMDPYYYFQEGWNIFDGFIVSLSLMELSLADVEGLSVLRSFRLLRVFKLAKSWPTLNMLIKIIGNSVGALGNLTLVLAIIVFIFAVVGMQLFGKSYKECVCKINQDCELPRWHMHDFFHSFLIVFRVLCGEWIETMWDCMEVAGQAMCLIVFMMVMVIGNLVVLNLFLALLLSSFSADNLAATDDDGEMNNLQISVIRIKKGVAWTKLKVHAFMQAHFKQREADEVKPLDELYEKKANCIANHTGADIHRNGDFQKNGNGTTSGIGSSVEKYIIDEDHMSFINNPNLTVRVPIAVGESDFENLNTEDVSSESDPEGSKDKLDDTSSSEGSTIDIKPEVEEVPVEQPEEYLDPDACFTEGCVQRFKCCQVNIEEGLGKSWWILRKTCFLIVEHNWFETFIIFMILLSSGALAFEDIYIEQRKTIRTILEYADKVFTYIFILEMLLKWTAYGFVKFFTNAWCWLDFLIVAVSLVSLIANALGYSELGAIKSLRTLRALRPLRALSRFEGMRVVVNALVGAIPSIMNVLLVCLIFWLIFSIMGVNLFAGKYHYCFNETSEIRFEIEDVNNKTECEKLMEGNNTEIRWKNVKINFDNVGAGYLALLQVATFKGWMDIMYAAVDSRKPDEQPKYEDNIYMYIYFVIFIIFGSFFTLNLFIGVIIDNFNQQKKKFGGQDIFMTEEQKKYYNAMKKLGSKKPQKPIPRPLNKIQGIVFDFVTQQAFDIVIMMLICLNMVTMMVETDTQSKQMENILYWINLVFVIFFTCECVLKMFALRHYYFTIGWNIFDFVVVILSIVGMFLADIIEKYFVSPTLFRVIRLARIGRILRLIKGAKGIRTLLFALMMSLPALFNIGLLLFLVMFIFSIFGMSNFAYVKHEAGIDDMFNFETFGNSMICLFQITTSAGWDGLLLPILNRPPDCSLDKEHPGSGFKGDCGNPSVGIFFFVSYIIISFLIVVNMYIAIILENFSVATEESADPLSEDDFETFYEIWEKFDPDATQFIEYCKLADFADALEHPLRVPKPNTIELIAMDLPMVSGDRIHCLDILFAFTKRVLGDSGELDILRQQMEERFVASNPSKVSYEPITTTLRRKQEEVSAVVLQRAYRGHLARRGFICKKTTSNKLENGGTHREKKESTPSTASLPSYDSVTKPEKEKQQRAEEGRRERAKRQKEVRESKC
How it was run: (§1)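 HEK-Nav1.6 cells transiently transfected with FGF14 using Lipofectamine 2000, then exposed at least 30 min to 10 μM compound or 0.1% DMSO in the pH 7.3 HEPES extracellular solution. Whole-cell patch clamp with Cs-methanesulfonate internal solution, 70–80% capacitance and series-resistance compensation. Test steps from −100 to +60 mV. Student's t-test used.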

[2] = biological target: T2, Sodium channel protein type 8 subunit alpha (Homo sapiens, UniProt Q9UQD0); experiment: (§2) Modulation of recombinant human Nav1.6 C-terminal tail (1763 to 1976 residues) expressed in HEK293 cells assessed as half activation voltage at 10 uM incubated for 30 mins by whole cell patch clamp electrophysiology assay (reference value: -25.4 +/- 1 mV); assay type: cell-based
How it was run: (§3)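 Stable HEK-Nav1.6 cells without FGF14, incubated at least 30 min in extracellular solution (mM: 140 NaCl, 3 KCl, 1 MgCl2, 1 CaCl2, 10 HEPES, 10 glucose, pH 7.3) with compound (10 or 30 μM) or 0.1% DMSO. Whole-cell recording with Cs-methanesulfonate/EGTA/NaCl/HEPES pipette solution, 70–80% compensation. Steps −100 to +60 mV; tau measured at −10 mV. Student's t-test.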
Target sequence in this assay (Q9UQD0 whole entry, looked up, the tested form may be a part): as the sequence (Q9UQD0 whole entry, looked up, one chain of several, the tested form may be a part) above

[3] = biological target: T2, Sodium channel protein type 8 subunit alpha; experiment: Binding affinity to human recombinant Nav1.6 C-terminal domain expressed in Escherichia coli BL21 assessed as dissociation constant by SPR analysis
How it was run: (§4)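 Biacore T100 runs with FGF14 (17,896 RU) or Nav1.6 C-tail (6,800 RU) amine-coupled on CM5 at pH 5.5. Compounds at 0.195–200 μM in PBS, 0.005% Tween-20, 2% DMSO; 50 μL/min at 25 °C. 120 s association, 150 s dissociation, DMSO calibration, blank subtraction. Rates from a Langmuir 1:1 fit; KD averages the kinetic and steady-state values. At least duplicate experiments.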
Target sequence in this assay (Q9UQD0 whole entry, the tested form may be a part): as the sequence (Q9UQD0 whole entry, looked up, one chain of several, the tested form may be a part) above

[4] = biological target: T1, Fibroblast growth factor 14/SCN8A (Homo sapiens); experiment: Modulation of human recombinant FGF14-Nav1.6 C-terminal domain expressed in Escherichia coli BL21 (DE3) protein-protein interaction assessed as association rate constant by SPR analysis (reference value: 2.18X10^4 +/- 1.6X10^2 /M/s); details: filed as modulator
How it was run: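 FGF14 at 15.6–1500 nM, premixed with 10 μM compound or DMSO, flowed over CM5-bound Nav1.6 C-terminal tail (934 RU). Final 2.1% DMSO, 25 °C, 50 μL/min, 120 s association and 150 s dissociation. Blank-subtracted sensorgrams fitted to a Langmuir 1:1 model.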

[5] = biological target: T2, Sodium channel protein type 8 subunit alpha; experiment: Binding affinity to human recombinant Nav1.6 C-terminal domain expressed in Escherichia coli BL21 assessed as dissociation rate constant by SPR analysis; details: filed as modulator; how it was run: as §4
Target sequence in this assay (Q9UQD0 whole entry, looked up, the tested form may be a part): as the sequence (Q9UQD0 whole entry, looked up, one chain of several, the tested form may be a part) above

[6] = biological target: T3, Fibroblast growth factor 14 (Homo sapiens, UniProt Q92915); experiment: Binding affinity to human recombinant FGF14 expressed in Escherichia coli BL21 assessed as dissociation constant by SPR analysis; how it was run: as §4
T3 sequence (Q92915 whole entry): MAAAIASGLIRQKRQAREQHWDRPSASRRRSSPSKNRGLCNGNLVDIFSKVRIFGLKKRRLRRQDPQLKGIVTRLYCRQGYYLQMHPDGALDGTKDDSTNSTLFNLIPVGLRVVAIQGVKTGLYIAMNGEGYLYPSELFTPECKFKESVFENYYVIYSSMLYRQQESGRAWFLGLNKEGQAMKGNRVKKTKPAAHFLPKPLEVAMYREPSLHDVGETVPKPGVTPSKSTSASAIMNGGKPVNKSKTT

[7] = biological target: T1, Fibroblast growth factor 14/SCN8A (Homo sapiens); experiment: as §2, with “1976 residues)-FGF14 (64 to 252” for “1976”, “residues) protein-protein interaction” for “residues)”, “by” for “by whole”, “-21.4” for “-25.4”, “mv)” for “mV)”; assay type: cell-based; how it was run: as §1
[8] = biological target: T1, Fibroblast growth factor 14/SCN8A (Homo sapiens); experiment: Modulation of recombinant human Nav1.6 C-terminal tail (1763 to 1976 residues) -FGF14 (64 to 252 residues) protein-protein interaction expressed in HEK293 cells assessed as long-term inactivation at depolarization cycle 4 at 10 uM incubated for 30 mins by cell patch clamp electrophysiology assay (reference value: 0.98 +/- 0.06); assay type: cell-based; details: filed as modulator
[9] = system: HEK293; experiment: Modulation of recombinant human FGF141b (1 to 252 residues)-recombinant human Nav1.6 C-terminal tail (1763 to 1976 residues) protein-protein interaction expressed in HEK293 cells assessed as relative luminescence value at 50 uM measured at 2 mins interval for 20 mins by split-luciferase complementation assay relative to control; assay type: cell-based; details: filed as modulator, time min 2-20
How it was run: (§5)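 Double-stable HEK293 line expressing CLuc-FGF14 and CD4-Nav1.6-C-tail-NLuc, kept on G418 and puromycin. Cells seeded for 24 h, then given compound for 1 h in serum-free, phenol red-free DMEM/F12 with a final 0.5% DMSO: 50 μM for screening, 0.25–100 μM over eight concentrations for dose-response; n = 4. D-luciferin added and read every 2 min for 20 min at 37 °C. Peak luminescence expressed as percent of per-plate DMSO mean (n = 32). IC50 from four-parameter nonlinear fit. At least 3 experiments.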

[10] = Modulation of recombinant human FGF141b (1 to 252 residues)-recombinant human Nav1.6 C-terminal tail (1763 to 1976 residues) protein-protein interaction expressed in HEK293 cells measured at 2 mins interval for 20 mins by split-luciferase complementation assay; assay type: cell-based; how it was run: as §5
[11] = biological target: T2, Sodium channel protein type 8 subunit alpha; experiment: Modulation of recombinant human Nav1.6 C-terminal tail (1763 to 1976 residues) expressed in HEK293 cells assessed as peak current density at 30 uM incubated for 30 mins by whole cell patch clamp electrophysiology assay (reference value: -50.1 +/- 3.1 pA/pF); assay type: cell-based; how it was run: as §3
Target sequence in this assay (Q9UQD0 whole entry, looked up, the tested form may be a part): as the sequence (Q9UQD0 whole entry, looked up, one chain of several, the tested form may be a part) above

[12] = biological target: T4, Fibroblast growth factor 14 (Homo sapiens) (UniProt Q92915); experiment: Binding affinity to human recombinant FGF14 expressed in Escherichia coli BL21 assessed as association rate constant by SPR analysis; details: filed as modulator; how it was run: as §4
T4 sequence (whole entry): T3 sequence (Q92915 whole entry)

[13] = system: HEK293; experiment: Inhibition of full-length Photinus pyralis luciferase transfected in HEK293 cells at 25 uM incubated for 1 hrs by split-luciferase complementation assay; assay type: cell-based
How it was run: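 HEK293 cells transfected with full-length Photinus pyralis luciferase, then treated 1 h with 25 μM compound (n = 4) or 0.5% DMSO (n = 32). Luminescence read after D-luciferin addition, as in the LCA, normalized to per-plate DMSO controls. One-way ANOVA with Dunnett's test.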

[14] = biological target: T2, Sodium channel protein type 8 subunit alpha; experiment: Modulation of recombinant human Nav1.6 C-terminal tail (1763 to 1976 residues) expressed in HEK293 cells assessed as peak current density at 10 uM incubated for 30 mins by whole cell patch clamp electrophysiology assay (reference value: -50.1 +/- 3.1 pA/pF); assay type: cell-based; details: filed as modulator; how it was run: as §3
Target sequence in this assay (Q9UQD0 whole entry, looked up, the tested form may be a part): as the sequence (Q9UQD0 whole entry, looked up, one chain of several, the tested form may be a part) above

[15] = biological target: T2, Sodium channel protein type 8 subunit alpha; experiment: (§6) Modulation of recombinant human Nav1.6 C-terminal tail (1763 to 1976 residues) expressed in HEK293 cells assessed as steady state half inactivation voltage at 10 uM incubated for 30 mins by whole cell patch clamp electrophysiology assay (reference value: -62 +/- 1.3 mV); assay type: cell-based; how it was run: as §3
Target sequence in this assay (Q9UQD0 whole entry, looked up, the tested form may be a part): as the sequence (Q9UQD0 whole entry, looked up, one chain of several, the tested form may be a part) above

[16] = biological target: T1, Fibroblast growth factor 14/SCN8A (Homo sapiens); experiment: as §6, with “1976 residues)-FGF14 (64 to 252” for “1976”, “residues) protein-protein interaction” for “residues)”, “-55.1” for “-62”, “2” for “1.3”; assay type: cell-based; how it was run: as §1
[17] = biological target: T2, Sodium channel protein type 8 subunit alpha; experiment: Binding affinity to human recombinant Nav1.6 C-terminal domain expressed in Escherichia coli BL21 assessed as association rate constant by SPR analysis; details: filed as modulator; how it was run: as §4
Target sequence in this assay (Q9UQD0 whole entry, looked up, the tested form may be a part): as the sequence (Q9UQD0 whole entry, looked up, one chain of several, the tested form may be a part) above

In the case of `COC(=O)[C@@H](NC(=O)[C@H](CCC(=O)OC(C)(C)C)NC(=O)[C@H](CC(C)C)NC(=O)[C@@H]1CCCN1C(=O)C12CC3CC(CC(C3)C1)C2)C(C)C` (Adamantane1carbonyl-PLE(OtBu)V-OMe), the Activity [1] is reported as -38.8 pA/pF, the Activity [2] is reported as -16.9 mV and the Kd [3] is reported as 16.4 µM. For the same compound, the K [4] was 5.88 10^6/M/s, the K [5] was 3.57 10^-3/s and the Kd [6] was 4.05 µM. It also gave an Activity [7] of -21.6 mV, an Activity [8] of 0.75 and an Activity [9] of 4.7%. The IC50 [10] was 20.4 µM, the Activity [11] was -17.9 pA/pF and the K [12] was 4.66 10^3/M/s. For the same compound, the inhibition [13] was “inactive”, the Activity [14] was -25.8 pA/pF and the Activity [15] was -55.2 mV. For the same compound, the Activity [16] was -65.6 mV and the K [17] was 6.23 10^4/M/s.
